Data taken from publication PMC7610841 (Nature, 2020).

B1: Dally[E149R, N150T, M151Q, T152F]: Dally mutant removing predicted glycosylation site and restoring hydrophobic F (protein)
chain: KHLDLDGIHHHQHHLHSATTHHRRRLQRDSRAKDAVGGSTHQCDAVKSYFESIDIKSSGTYSEKGAICGGNCCNNATELELRDKAAGMFEQLLHHHTSSLRGVLETNAKQFQSHVLELAQISRTQFHSLFSKVYTRMVPSSRMMIHQLYTEIMNHLIYTSNYTNSNGQLGRRGIGSVQSNLEEAVRHFFVQLFPVAYHQMVHLSKNNLGDLHEDYVNCLQHNFDEMHPFGDIPQQVQSNLGKSVHMSNVFMNALLQAAEVLSEADALYGEQLTDTCKLHLLKMHYCPNCNGHHSSSRSETKLCYGYCKNVMRGCSAEYAGLLDSPWSGVVDSLNNLVTTHILSDTGIINVIKHLQTYFSEAIMAAMHNGPELEKKVKKTCGTPSLTPYSSGEPDARPPPHKNNVKWATDPDPGMVLFLSTIDKSKEFYTTIVDNFCDEQQHSRDDHSCWSGDRFGDYTQLLINPGTDSQRYNPEVPFNAKAQTGKLNELVDKLFKIRKSIGAAAPSNSIQATHDIQNDMGEGSGGGEGQIGDDEEEYGGAHGSGDGSGDGPHTPIEESEGTTTNEVESRDSGKTSG
modifications: left off: HA, end not stated, kept
B2: GPC4: human glypican of Dlp family; secreted ΔGPI form (amino acids 1-487) in solubilisation assays (protein)
chain: ALLAAELKSKSCSEVRRLYVSKGFNKNDAPLHEINGDHLKICPQGSTCCSQEMEEKYSLQSKDDFKSVVSEQCNHLQAVFASRYKKFDEFFKELLENAEKSLNDMFVKTYGHLYMQNSELFKDLFVELKRYYVVGNVNLEEMLNDFWARLLERMFRLVNSQYHFTDEYLECVSKYTEQLKPFGDVPRKLKLQVTRAFVAARTFAQGLAVAGDVVSKVSVVNPTAQCTHALLKMIYCSHCRGLVTVKPCYNYCSNIMRGCLANQGDLDFEWNNFIDAMLMVAERLEGPFNIESVMDPIDVKISDAIMNMQDNSVQVSQKVFQGCGPPKPLPAGRISRSISESAFSARFRPHHPEERPTTAAGTSLDRLVTDVKEKLKQAKKFWSSLPSNVCNDERMAAGNGNEDDCWNGKGKSRYLFAVTGNGLANQGNNPEVQVDTSKPDILILRQIMALRVMTSKMKNAYNGNDVDFFDISDESSGEGSGSGCEYQQCPSEFDYNATDHAGKSANEKADS
modifications: left off: V5, internal (immediately after the signal peptide), state not stated
B3: Dlp[N367C, M175C]^ΔGPI: Dlp mutant with engineered disulphide bridge locking closed, apo conformation (protein)
chain: PQVAALAAPNPAGGVAGSSIIDQFSPNCSAVTHIFQARGIDAIEIPQKPSNERVLRYCESPSVGTCCTYNMETRMAMQSRQQLEGHTKDQISRMSGILGSKATKFKDIFTALLKESRTQFNSCFIRTYGVIYERNSYVFSDLFKELETYFANGRVDLLEVMDKFFNTLYQKMFTVLNTQYTFDENYMRCVSEHMKELKPFGDVPDKLSVQIKRSFVATRTYGQALTTASEVAKKVLNVRLNADCTGALTKMQHCGACKGYTEKPCTNYCVNVIKGCLHYQHEFDSEWENFAMAMDKVAERLLGSFNIVMVVEPLCIKISEAIMNFQDSGQDITNRVFQGCGRPKLKKMKRSISPKLQGVQILNARSPVEADTLDIDETLDEAIVLRERRAAEPGSQETSAQQSQEQGVGKSGNGGGGGGGNNRRQQQRRKQQQQRRKQQNNRDDNDDDDNESGGGREPILDRIVRDIRQRVKDYKKFWSNLPHSVCSNEDIASSSDVDGMCWNGHTIDRYMHSITTEHGSNPEFTGNPASTKQTAQMASQLSHLKNAIVHLRNAYNGQDVEWSEQEELPYAGSGAGSGSGSEDDEDDDEGSGLGPFEPSHKPDVERPSVDADNDDDEDAGGRGHMPTHTSRPTSGVDDKNPLIHTTHFDQDHNDLDEDHRQLDEDEDTDAG
modifications: left off: V5, C-terminal, kept
B4: Dlp[S168M]^ΔGPI: Dlp mutant with bulky residue at cavity entrance; HA form used in discs (protein)
chain: PQVAALAAPNPAGGVAGSSIIDQFSPNCSAVTHIFQARGIDAIEIPQKPSNERVLRYCESPSVGTCCTYNMETRMAMQSRQQLEGHTKDQISRMSGILGSKATKFKDIFTALLKEMRTQFNSMFIRTYGVIYERNSYVFSDLFKELETYFANGRVDLLEVMDKFFNTLYQKMFTVLNTQYTFDENYMRCVSEHMKELKPFGDVPDKLSVQIKRSFVATRTYGQALTTASEVAKKVLNVRLNADCTGALTKMQHCGACKGYTEKPCTNYCVNVIKGCLHYQHEFDSEWENFAMAMDKVAERLLGSFNIVMVVEPLNIKISEAIMNFQDSGQDITNRVFQGCGRPKLKKMKRSISPKLQGVQILNARSPVEADTLDIDETLDEAIVLRERRAAEPGSQETSAQQSQEQGVGKSGNGGGGGGGNNRRQQQRRKQQQQRRKQQNNRDDNDDDDNESGGGREPILDRIVRDIRQRVKDYKKFWSNLPHSVCSNEDIASSSDVDGMCWNGHTIDRYMHSITTEHGSNPEFTGNPASTKQTAQMASQLSHLKNAIVHLRNAYNGQDVEWSEQEELPYAGSGAGSGSGSEDDEDDDEGSGLGPFEPSHKPDVERPSVDADNDDDEDAGGRGHMPTHTSRPTSGVDDKNPLIHTTHFDQDHNDLDEDHRQLDEDEDTDAG
modifications: left off: V5, C-terminal, kept
B5: Dlp[F172T, F195Y]: Dlp mutant replacing hydrophobic residues with polar ones (protein)
chain: MLHQQQQQQHLHCRRKATATTTARLVIFSSPLLLLLLTTHLPPTLQADNGPAPQVAALAAPNPAGGVAGSSIIDQFSPNCSAVTHIFQARGIDAIEIPQKPSNERVLRYCESPSVGTCCTYNMETRMAMQSRQQLEGHTKDQISRMSGILGSKATKFKDIFTALLKESRTQTNSMFIRTYGVIYERNSYVFSDLYKELETYFANGRVDLLEVMDKFFNTLYQKMFTVLNTQYTFDENYMRCVSEHMKELKPFGDVPDKLSVQIKRSFVATRTYGQALTTASEVAKKVLNVRLNADCTGALTKMQHCGACKGYTEKPCTNYCVNVIKGCLHYQHEFDSEWENFAMAMDKVAERLLGSFNIVMVVEPLNIKISEAIMNFQDSGQDITNRVFQGCGRPKLKKMKRSISPKLQGVQILNARSPVEADTLDIDETLDEAIVLRERRAAEPGSQETSAQQSQEQGVGKSGNGGGGGGGNNRRQQQRRKQQQQRRKQQNNRDDNDDDDNESGGGREPILDRIVRDIRQRVKDYKKFWSNLPHSVCSNEDIASSSDVDGMCWNGHTIDRYMHSITTEHGSNPEFTGNPASTKQTAQMASQLSHLKNAIVHLRNAYNGQDVEWSEQEELPYAGSGAGSGSGSEDDEDDDEGSGLGPFEPSHKPDVERPSVDADNDDDEDAGGRGHMPTHTSRPTSGVDDKNPLIHTTHFDQDHNDLDEDHRQLDEDEDTDAGHDGANDNRSSDAPEKMTLRRALVVYLLPLYMAWFGGVCADLL
modifications: left off: HA, end not stated, kept
B6: Dlp[R169E, T170N, Q171M, F172T]: Dlp mutant introducing the putative glycosylation site of Dally (protein)
chain: MLHQQQQQQHLHCRRKATATTTARLVIFSSPLLLLLLTTHLPPTLQADNGPAPQVAALAAPNPAGGVAGSSIIDQFSPNCSAVTHIFQARGIDAIEIPQKPSNERVLRYCESPSVGTCCTYNMETRMAMQSRQQLEGHTKDQISRMSGILGSKATKFKDIFTALLKESENMTNSMFIRTYGVIYERNSYVFSDLFKELETYFANGRVDLLEVMDKFFNTLYQKMFTVLNTQYTFDENYMRCVSEHMKELKPFGDVPDKLSVQIKRSFVATRTYGQALTTASEVAKKVLNVRLNADCTGALTKMQHCGACKGYTEKPCTNYCVNVIKGCLHYQHEFDSEWENFAMAMDKVAERLLGSFNIVMVVEPLNIKISEAIMNFQDSGQDITNRVFQGCGRPKLKKMKRSISPKLQGVQILNARSPVEADTLDIDETLDEAIVLRERRAAEPGSQETSAQQSQEQGVGKSGNGGGGGGGNNRRQQQRRKQQQQRRKQQNNRDDNDDDDNESGGGREPILDRIVRDIRQRVKDYKKFWSNLPHSVCSNEDIASSSDVDGMCWNGHTIDRYMHSITTEHGSNPEFTGNPASTKQTAQMASQLSHLKNAIVHLRNAYNGQDVEWSEQEELPYAGSGAGSGSGSEDDEDDDEGSGLGPFEPSHKPDVERPSVDADNDDDEDAGGRGHMPTHTSRPTSGVDDKNPLIHTTHFDQDHNDLDEDHRQLDEDEDTDAGHDGANDNRSSDAPEKMTLRRALVVYLLPLYMAWFGGVCADLL
modifications: left off: HA, end not stated, kept

Columns and labels:
[1] = system: extracellular Wingless; test: In vivo trapping of endogenous extracellular Wingless in wing discs; design: species or system Drosophila; conditions: overexpressed with ptc-gal4 in wing discs; extracellular Wingless staining
Outline: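 HA-tagged wild-type or point-mutant Dlp/Dally transgenes (attP2 landing site) driven by ptc-gal4, crossed at 25°C. Wing discs immunostained for extracellular Wingless using an extracellular staining protocol, DAPI-mounted and imaged on a confocal microscope. Three independent repeats.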

[2] = system: GFP-Wingless; test: In vivo trapping of GFP-Wingless at the surface of wing imaginal disc cells; design: species or system Drosophila; conditions: overexpressed with ptc-Gal4 in wing imaginal discs; listed as hGPC4
Outline: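 GFP-Wingless knock-in wing discs with V5-tagged human GPC4, GPC6, GPC3 or GPC5 driven by ptc-Gal4, crossed at 25°C. Surface capture of GFP-Wingless imaged by confocal microscopy after immunostaining with Alexa-conjugated secondaries and DAPI mounting. Three independent repeats.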

[3] = system: senseless; test: Effect of overexpression on high target gene senseless in wing discs; format: in vivo, Drosophila; conditions: driven with ptc-Gal4 in wing discs
Outline: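 Wing discs from crosses at 25°C, with V5-tagged human glypican UAS-attB transgenes driven by ptc-Gal4 (senseless) or en-Gal4 (Distal-less). Discs immunostained with Alexa-conjugated secondaries, DAPI-mounted and imaged by confocal microscopy. Distal-less signal quantified in boxed regions and plotted separately for anterior and posterior compartments. Three independent repeats.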

Row | Molecule | trapping of endogenous Wingless [1] | trapping of GFP-Wingless at the cell surface [2] | effect on high target gene senseless [3]
1 | B1 | did not confer lipid-binding activity | – | –
2 | B2 | – | trapped Wingless | inhibit the high target gene senseless
3 | B3 | no in vivo trapping activity | – | –
4 | B4 | retained some activity | – | –
5 | B5 | reduced trapping, though not completely | – | –
6 | B6 | reduced trapping, though not completely | – | –
